How the values were obtained:
[1] = Genotoxicity in Salmonella typhimurium TA1535 harboring pSK1002 assessed as survival at 0.063 mg/ml in presence of Sprague-Dawley rat liver S9 fraction after by SOS/umu assay relative to control; format: toxicity, organism-based; settings: salmonella enterica subsp. enterica serovar typhimurium, read-out: Survival
[2] = Genotoxicity in Salmonella typhimurium TA1535 harboring pSK1002 assessed as umu gene induction at 0.008 mg/ml in presence of Sprague-Dawley rat liver S9 fraction after by SOS/umu assay relative to control; format: toxicity, organism-based; settings: salmonella enterica subsp. enterica serovar typhimurium, read-out: FC
[3] = Genotoxicity in Salmonella typhimurium TA1535 harboring pSK1002 assessed as umu gene induction at 0.016 mg/ml in presence of Sprague-Dawley rat liver S9 fraction after by SOS/umu assay relative to control; format: toxicity, organism-based; settings: salmonella enterica subsp. enterica serovar typhimurium, read-out: FC
[4] = Genotoxicity in Salmonella typhimurium TA1535 harboring pSK1002 assessed as survival at 0.008 mg/ml in absence of Sprague-Dawley rat liver S9 fraction after by SOS/umu assay relative to control; format: toxicity, organism-based; settings: salmonella enterica subsp. enterica serovar typhimurium, read-out: Survival
[5] = Genotoxicity in Salmonella typhimurium TA1535 harboring pSK1002 assessed as survival at 0.002 mg/ml in absence of Sprague-Dawley rat liver S9 fraction after by SOS/umu assay relative to control; format: toxicity, organism-based; settings: salmonella enterica subsp. enterica serovar typhimurium, read-out: Survival
[6] = Genotoxicity in Salmonella typhimurium TA1535 harboring pSK1002 assessed as survival at 0.125 mg/ml in absence of Sprague-Dawley rat liver S9 fraction after by SOS/umu assay relative to control; format: toxicity, organism-based; settings: salmonella enterica subsp. enterica serovar typhimurium, read-out: Survival
[7] = Genotoxicity in Salmonella typhimurium TA1535 harboring pSK1002 assessed as umu gene induction at 0.031 mg/ml in presence of Sprague-Dawley rat liver S9 fraction after by SOS/umu assay relative to control; format: toxicity, organism-based; settings: salmonella enterica subsp. enterica serovar typhimurium, read-out: FC
[8] = Genotoxicity in Salmonella typhimurium TA1535 harboring pSK1002 assessed as umu gene induction at 0.001 mg/ml in absence of Sprague-Dawley rat liver S9 fraction after by SOS/umu assay relative to control; format: toxicity, organism-based; settings: salmonella enterica subsp. enterica serovar typhimurium, read-out: FC
Plasmodium falciparum [9] = experiment: Antiplasmodial activity against chloroquine-sensitive Plasmodium falciparum 3D7 by [3H]-hypoxanthine incorporation assay; format: functional, organism-based
Outline: (§1)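 Blood-stage P. falciparum 3D7 and FCR-3 were tested by a modified [3H]-hypoxanthine incorporation assay. Chloroquine was the reference in all runs.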

[10] = Genotoxicity in Salmonella typhimurium TA1535 harboring pSK1002 assessed as survival at 0.008 mg/ml in presence of Sprague-Dawley rat liver S9 fraction after by SOS/umu assay relative to control; format: toxicity, organism-based; settings: salmonella enterica subsp. enterica serovar typhimurium, read-out: Survival
[11] = Genotoxicity in Salmonella typhimurium TA1535 harboring pSK1002 assessed as umu gene induction at 0.031 mg/ml in absence of Sprague-Dawley rat liver S9 fraction after by SOS/umu assay relative to control; format: toxicity, organism-based; settings: salmonella enterica subsp. enterica serovar typhimurium, read-out: FC
[12] = Genotoxicity in Salmonella typhimurium TA1535 harboring pSK1002 assessed as umu gene induction at 0.125 mg/ml in presence of Sprague-Dawley rat liver S9 fraction after by SOS/umu assay relative to control; format: toxicity, organism-based; settings: salmonella enterica subsp. enterica serovar typhimurium, read-out: FC
[13] = Cytotoxicity against human HepG2A16 cells by MTT assay; format: cell-based
Outline: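 MTT viability assay on HepG2-A16 cells, giving CC50 values.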

[14] = Genotoxicity in Salmonella typhimurium TA1535 harboring pSK1002 assessed as umu gene induction at 0.016 mg/ml in absence of Sprague-Dawley rat liver S9 fraction after by SOS/umu assay relative to control; format: toxicity, organism-based; settings: salmonella enterica subsp. enterica serovar typhimurium, read-out: FC
[15] = Genotoxicity in Salmonella typhimurium TA1535 harboring pSK1002 assessed as umu gene induction at 0.002 mg/ml in presence of Sprague-Dawley rat liver S9 fraction after by SOS/umu assay relative to control; format: toxicity, organism-based; settings: salmonella enterica subsp. enterica serovar typhimurium, read-out: FC
[16] = Genotoxicity in Salmonella typhimurium TA1535 harboring pSK1002 assessed as umu gene induction at 0.063 mg/ml in absence of Sprague-Dawley rat liver S9 fraction after by SOS/umu assay relative to control; format: toxicity, organism-based; settings: salmonella enterica subsp. enterica serovar typhimurium, read-out: FC
[17] = Genotoxicity in Salmonella typhimurium TA1535 harboring pSK1002 assessed as umu gene induction at 0.001 mg/ml in presence of Sprague-Dawley rat liver S9 fraction after by SOS/umu assay relative to control; format: toxicity, organism-based; settings: salmonella enterica subsp. enterica serovar typhimurium, read-out: FC
[18] = Genotoxicity in Salmonella typhimurium TA1535 harboring pSK1002 assessed as survival at 0.031 mg/ml in presence of Sprague-Dawley rat liver S9 fraction after by SOS/umu assay relative to control; format: toxicity, organism-based; settings: salmonella enterica subsp. enterica serovar typhimurium, read-out: Survival
[19] = Selectivity index, ratio of CC50 for human HepG2A16 cells by MTT assay to IC50 for multidrug-resistant Plasmodium falciparum FCR-3; format: toxicity; settings: for selectivity ratio: HepG2A16 cells, read-out: Ratio CC50/IC50
Outline: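 HepG2-A16 human hepatoma cells were tested by MTT viability assay to give CC50. Blood-stage activity was measured against the multidrug-resistant P. falciparum FCR-3 strain by [3H]-hypoxanthine incorporation to give IC50. SI = CC50 HepG2 / FCR-3 IC50.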

[20] = Genotoxicity in Salmonella typhimurium TA1535 harboring pSK1002 assessed as umu gene induction at 0.125 mg/ml in absence of Sprague-Dawley rat liver S9 fraction after by SOS/umu assay relative to control; format: toxicity, organism-based; settings: salmonella enterica subsp. enterica serovar typhimurium, read-out: FC
[21] = Genotoxicity in Salmonella typhimurium TA1535 harboring pSK1002 assessed as umu gene induction at 0.008 mg/ml in absence of Sprague-Dawley rat liver S9 fraction after by SOS/umu assay relative to control; format: toxicity, organism-based; settings: salmonella enterica subsp. enterica serovar typhimurium, read-out: FC
[22] = Genotoxicity in Salmonella typhimurium TA1535 harboring pSK1002 assessed as survival at 0.063 mg/ml in absence of Sprague-Dawley rat liver S9 fraction after by SOS/umu assay relative to control; format: toxicity, organism-based; settings: salmonella enterica subsp. enterica serovar typhimurium, read-out: Survival
[23] = Genotoxicity in Salmonella typhimurium TA1535 harboring pSK1002 assessed as survival at 0.125 mg/ml in presence of Sprague-Dawley rat liver S9 fraction after by SOS/umu assay relative to control; format: toxicity, organism-based; settings: salmonella enterica subsp. enterica serovar typhimurium, read-out: Survival
Plasmodium falciparum [24] = experiment: Antiplasmodial activity against multidrug-resistant Plasmodium falciparum FCR-3 by [3H]-hypoxanthine incorporation assay; format: functional, organism-based, FCR-3/Gambia; settings: Plasmodium falciparum, FCR-3/Gambia; outline: as §1
[25] = Genotoxicity in Salmonella typhimurium TA1535 harboring pSK1002 assessed as umu gene induction at 0.063 mg/ml in presence of Sprague-Dawley rat liver S9 fraction after by SOS/umu assay relative to control; format: toxicity, organism-based; settings: salmonella enterica subsp. enterica serovar typhimurium, read-out: FC
[26] = Genotoxicity in Salmonella typhimurium TA1535 harboring pSK1002 assessed as survival at 0.004 mg/ml in absence of Sprague-Dawley rat liver S9 fraction after by SOS/umu assay relative to control; format: toxicity, organism-based; settings: salmonella enterica subsp. enterica serovar typhimurium, read-out: Survival
[27] = Genotoxicity in Salmonella typhimurium TA1535 harboring pSK1002 assessed as survival at 0.001 mg/ml in presence of Sprague-Dawley rat liver S9 fraction after by SOS/umu assay relative to control; format: toxicity, organism-based; settings: salmonella enterica subsp. enterica serovar typhimurium, read-out: Survival
[28] = Genotoxicity in Salmonella typhimurium TA1535 harboring pSK1002 assessed as umu gene induction at 0.004 mg/ml in absence of Sprague-Dawley rat liver S9 fraction after by SOS/umu assay relative to control; format: toxicity, organism-based; settings: salmonella enterica subsp. enterica serovar typhimurium, read-out: FC
[29] = Genotoxicity in Salmonella typhimurium TA1535 harboring pSK1002 assessed as umu gene induction at 0.002 mg/ml in absence of Sprague-Dawley rat liver S9 fraction after by SOS/umu assay relative to control; format: toxicity, organism-based; settings: salmonella enterica subsp. enterica serovar typhimurium, read-out: FC

Row | Compound | viability at 0.063 mg/ml [1] [%] | fold induction at 0.008 mg/ml [2] | fold induction at 0.016 mg/ml [3] | viability at 0.008 mg/ml [4] [%] | viability at 0.002 mg/ml [5] [%] | viability at 0.125 mg/ml [6] [%] | fold induction at 0.031 mg/ml [7] | fold induction at 0.001 mg/ml [8] | viability at 0.008 mg/ml [10] [%] | fold induction at 0.031 mg/ml [11] | fold induction at 0.125 mg/ml [12] | fold induction at 0.016 mg/ml [14] | fold induction at 0.002 mg/ml [15] | fold induction at 0.063 mg/ml [16] | fold induction at 0.001 mg/ml [17] | viability at 0.031 mg/ml [18] [%] | fold induction at 0.125 mg/ml [20] | fold induction at 0.008 mg/ml [21] | viability at 0.063 mg/ml [22] [%] | viability at 0.125 mg/ml [23] [%] | also measured
1 | OC(CCN1CCN(c2ccccc2C(F)(F)F)CC1)c1ccc(F)c2ccccc12 (stereo in doubt; 55) | 90.8 | 0.2 | 1.1 | 68.7 | 51.4 | 167 | 0.7 | 0.7 | 121 | 0.4 | 0.7 | 0.6 | 0.5 | 0.2 | 0.3 | 101 | 0.3 | 0.9 | 138 | 100 | IC50 (Plasmodium falciparum [9]): 160 nM; CC50 [13]: 27500 nM; Ratio CC50/IC50 [19]: 183; IC50 (Plasmodium falciparum [24]): 150 nM; fold induction at 0.063 mg/ml [25]: 0.8; viability at 0.004 mg/ml [26]: 52.1%; viability at 0.001 mg/ml [27]: 106%; fold induction at 0.004 mg/ml [28]: 1.1; fold induction at 0.002 mg/ml [29]: 0.8
2 | OC(CCN1CC=C(c2ccc(F)cc2)CC1)c1ccc2c(c1)OCO2 (stereo unspecified) | 105 | 1 | 1 | 128 | 122 | 116 | 0.7 | 0.5 | 96 | 0.8 | 1 | 0.9 | 1 | 0.9 | 0.7 | 137 | 0.8 | 0.7 | 96.6 | 99.6 | IC50 (Plasmodium falciparum [9]; Plasmodium falciparum, 3D7): 17400 nM; CC50 ([13]; HepG2A16 cells): 165000 nM; selectivity ratio [19]: 97; IC50 (Plasmodium falciparum [24]): 1700 nM; fold induction at 0.063 mg/ml [25]: 0.9; viability at 0.004 mg/ml [26]: 114%; viability at 0.001 mg/ml [27]: 111%; fold induction at 0.004 mg/ml [28]: 0.8; fold induction at 0.002 mg/ml [29]: 0.8
3 | Oc1ccc(C(O)CCN2CC=C(c3ccc(F)cc3)CC2)cc1 (stereo unspecified) | 118 | 0.6 | 1.2 | 98.3 | 98.6 | 112 | 1.8 | 1.2 | 108 | 1.1 | 0.4 | 1.2 | 1.4 | 0.5 | 0.5 | 110 | 0.5 | 1.1 | 123 | 103 | IC50 (Plasmodium falciparum [9]; Plasmodium falciparum, 3D7): 22200 nM; CC50 ([13]; HepG2A16 cells): 253000 nM; selectivity ratio [19]: 88; IC50 (Plasmodium falciparum [24]): 2880 nM; fold induction at 0.063 mg/ml [25]: 0.4; viability at 0.004 mg/ml [26]: 97.1%; viability at 0.001 mg/ml [27]: 102%; fold induction at 0.004 mg/ml [28]: 1; fold induction at 0.002 mg/ml [29]: 1
4 | OC(CCN1CCN(c2ccccc2C(F)(F)F)CC1)c1ccc(F)cc1 (stereo unspecified) | 89 | 1 | 0.9 | 98.3 | 110 | 25.4 | 1 | 0.9 | 96.1 | 0.8 | 1.9 | 0.8 | 1 | 1.3 | 1.1 | 86.7 | 1.2 | 0.8 | 28.6 | 21.3 | IC50 (Plasmodium falciparum [9]; Plasmodium falciparum, 3D7): 1010 nM; CC50 ([13]; HepG2A16 cells): 1350 nM; selectivity ratio [19]: 1; IC50 (Plasmodium falciparum [24]): 1690 nM; fold induction at 0.063 mg/ml [25]: 0.8; viability at 0.004 mg/ml [26]: 107%; viability at 0.001 mg/ml [27]: 84.6%; fold induction at 0.004 mg/ml [28]: 0.9; fold induction at 0.002 mg/ml [29]: 0.8

Source: ChEMBL document CHEMBL4152256, “Structure-activity relationship of new antimalarial 1-aryl-3-susbtituted propanol derivatives: Synthesis, preliminary toxicity profiling, parasite life cycle stage studies, target exploration, and targeted delivery” (Eur J Med Chem, 2018)
